The GI50 is the concentration at which growth is held to half of that of the control. Read a low GI50 as more potent growth inhibition.

These results are taken from ChEMBL document CHEMBL4808215, “Discovery of Selective Small-Molecule Inhibitors for the ENL YEATS Domain” (J Med Chem, 2021).

Calls of active or inactive are those of the source. The rule behind the calls is not given here.

Experiment [1] addresses YEATS domain-containing protein 4 (GAS41) (Homo sapiens) (UniProt O95619). Kind of experiment: Stabilization of GAS41 in human MOLM13 cells assessed as inhibition of high temperature-induced GAS41 protein degradation at 20 uM incubated for 5 hrs by cellular thermal shift assay. As to conditions: MOLM-13.
Experiment [2] concerns MV4-11. Kind of experiment: Growth inhibition of human MV4-11 cells at 2.5 to 50 uM incubated for 3 days by CellTiter-Glo luminescent cell viability assay relative to control. The experiment is classed as functional, cell-based. The note with it: dose 2.5-50 µM, time 3.0 day. The method, boiled down:
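MOLM13 and MV4;11 were grown in RPMI-1640 + 10% FBS, U2OS in DMEM + 10% FBS. Treatment with DMSO or compound for 3 days. Viability read by CellTiter-Glo luminescence and expressed as % of DMSO-treated cells. Mean ± SEM, n = 3.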
On the technique in general: In ATP-based viability assays light output follows the ATP content of the culture.

Experiment [3] has as its target T1, Protein ENL (Homo sapiens) (UniProt Q03111).
T1 sequence (whole entry): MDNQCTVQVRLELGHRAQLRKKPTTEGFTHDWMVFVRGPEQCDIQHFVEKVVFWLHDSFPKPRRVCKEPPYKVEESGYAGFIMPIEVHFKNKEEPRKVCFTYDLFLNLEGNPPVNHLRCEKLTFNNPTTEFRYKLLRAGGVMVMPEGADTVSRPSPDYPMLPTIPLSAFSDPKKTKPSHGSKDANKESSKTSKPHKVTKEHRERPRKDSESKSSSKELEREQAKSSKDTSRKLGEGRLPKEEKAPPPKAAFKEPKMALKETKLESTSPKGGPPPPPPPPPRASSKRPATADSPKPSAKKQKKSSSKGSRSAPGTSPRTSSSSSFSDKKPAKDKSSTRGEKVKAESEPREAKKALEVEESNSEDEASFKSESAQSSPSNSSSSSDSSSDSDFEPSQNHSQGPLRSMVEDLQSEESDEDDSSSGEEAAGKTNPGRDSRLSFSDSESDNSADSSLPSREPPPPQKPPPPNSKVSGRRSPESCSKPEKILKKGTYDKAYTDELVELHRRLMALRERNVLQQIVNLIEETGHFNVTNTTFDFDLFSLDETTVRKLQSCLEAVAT
The experiment can be described thus: Stabilization of ENL in human HeLa cells assessed as inhibition of high temperature-induced ENL protein degradation at 20 uM incubated for 5 hrs by cellular thermal shift assay. Format: cell-based. In outline: (§1)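 Cells (MOLM13, MV4;11 or HeLa) were treated with 20 μM compound or DMSO for 5 h, washed with PBS and resuspended in PBS with protease inhibitors, about 3 million cells per aliquot. Aliquots were heated 3 min at the indicated temperatures, then held 2 min at room temperature. Lysis was by NP40/glycerol/DTT buffer and three freeze-thaw cycles, followed by a 13,000 rpm spin at 4 °C. Soluble ENL, GAS41 or AF9 in supernatants was measured by western blot with β-actin loading control.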

The target in experiment [4] is YEATS domain-containing protein 4 (GAS41) (Homo sapiens) (UniProt O95619). Kind of experiment: Stabilization of GAS41 in human MV4-11 cells assessed as inhibition of high temperature-induced GAS41 protein degradation at 20 uM incubated for 5 hrs by cellular thermal shift assay.
Sequence of YEATS domain-containing protein 4 (GAS41) (Homo sapiens) (O95619 whole entry, looked up, the tested form may be a part): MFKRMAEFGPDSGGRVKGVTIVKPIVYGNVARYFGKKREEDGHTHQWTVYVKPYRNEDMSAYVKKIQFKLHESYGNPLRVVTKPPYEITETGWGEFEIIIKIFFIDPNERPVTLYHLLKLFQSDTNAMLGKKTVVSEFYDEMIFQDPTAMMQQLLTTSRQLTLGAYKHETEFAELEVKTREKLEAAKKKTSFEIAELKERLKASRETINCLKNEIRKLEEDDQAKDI
Experiment [5] concerns MOLM-13. The experiment can be described thus: Growth inhibition of human MOLM-13 cells incubated for 6 days by CellTiter-Glo luminescent cell viability assay. As to conditions: MOLM-13, 144 h.
For experiment [6], the target named is T2, Protein AF-9 (Homo sapiens) (UniProt P42568).
T2 sequence (whole entry): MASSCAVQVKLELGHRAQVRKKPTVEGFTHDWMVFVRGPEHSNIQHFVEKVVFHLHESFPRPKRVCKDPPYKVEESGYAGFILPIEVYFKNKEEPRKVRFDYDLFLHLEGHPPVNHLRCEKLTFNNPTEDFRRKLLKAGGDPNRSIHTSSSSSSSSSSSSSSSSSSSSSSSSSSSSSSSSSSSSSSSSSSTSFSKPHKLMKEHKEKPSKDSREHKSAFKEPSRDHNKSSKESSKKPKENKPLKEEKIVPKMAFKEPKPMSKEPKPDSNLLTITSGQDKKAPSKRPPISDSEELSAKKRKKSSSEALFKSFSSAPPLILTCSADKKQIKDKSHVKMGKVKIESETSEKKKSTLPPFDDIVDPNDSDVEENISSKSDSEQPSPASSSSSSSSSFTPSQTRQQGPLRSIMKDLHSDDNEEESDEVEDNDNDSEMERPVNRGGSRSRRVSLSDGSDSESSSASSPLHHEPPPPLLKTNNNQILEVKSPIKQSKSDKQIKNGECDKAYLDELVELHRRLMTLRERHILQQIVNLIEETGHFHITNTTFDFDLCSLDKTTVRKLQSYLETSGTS
Kind of experiment: Stabilization of AF9 in human HeLa cells assessed as inhibition of high temperature-induced AF9 protein degradation at 20 uM incubated for 5 hrs by cellular thermal shift assay. The experiment is classed as cell-based. The method, boiled down: as §1

Experiment [7] has as its target T1, Protein ENL (Homo sapiens). Kind of experiment: Stabilization of ENL in human MOLM13 cells assessed as inhibition of high temperature-induced ENL protein degradation at 20 uM incubated for 5 hrs by cellular thermal shift assay. The note with it: MOLM-13. Format: cell-based. In outline: as §1

`CN(C)Cc1ccc(CNC(=O)c2ccc3nncn3c2)cc1`: the result in experiment [1], in experiment [4] and in experiment [6] was inactive. In addition, the “growth inhibition (GI)” value in experiment [2] was “Active”. For the same compound, the result in experiment [3] and in experiment [7] was Active. The GI50 in experiment [5] is 3.64 µM.
